From ChEMBL document CHEMBL1123554, “Acetylenic nucleosides. 4. 1-beta-D-arabinofuranosyl-5-ethynylcytosine. Improved synthesis and evaluation of biochemical and antiviral properties” (1987) come the findings set out here.

The test system of assay [1] is Human alphaherpesvirus 1. Briefly: Antiviral activity against DNA polymerase mutant resistant to PFA 1a (PFA) was determined at a conc of 100 uM. It counts as functional. The gist of the method: (§1)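 HSV-infected HeLa BU cells seeded in 25-cm² flasks. The next day, virus was added at a multiplicity of 3–5 PFU/cell and allowed 1 h to adsorb. Virus was then removed and growth medium with or without drug was added. Cells were held at 37 °C for 24 h, then frozen at –70 °C until titration. Yield is expressed as PFU, % of untreated control.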

Assay [2] relates to Human alphaherpesvirus 1. Briefly: Antiviral activity against HSV-1 kinase mutant resistant to S1(ACV) was determined at a conc of 100 uM. It is filed as functional. The gist of the method:
as §1

The test system of assay [3] is Human alphaherpesvirus 1. Briefly: Antiviral activity against HSV-1 kinase mutant resistant to Tr7(ACV) was determined at a conc of 50 uM. It is filed as functional. The gist of the method: as §1
Assay [4] relates to Human alphaherpesvirus 1. The assay can be described thus: Antiviral activity against DNA polymerase mutant resistant to PFA 3b(PFA) was determined at a conc of 50 uM. It counts as functional. The gist of the method:
as §1

The subject of assay [5] is Human alphaherpesvirus 1. The assay can be described thus: Antiviral activity against HSV-1 kinase mutant resistant to SCS(parental) was determined at a conc of 100 uM. It counts as functional. The gist of the method:
as §1

Assay [6] deals with Human alphaherpesvirus 1. Briefly: Antiviral activity against DNA polymerase mutant resistant to PFA 1a (PFA) was determined at a conc of 50 uM. It counts as functional. The gist of the method: as §1
Assay [7] deals with Human alphaherpesvirus 1. Briefly: Antiviral activity against DNA polymerase mutant resistant to KOS(parental) was determined at a conc of 50 uM. It is filed as functional. The gist of the method:
as §1

Assay [8] concerns Human alphaherpesvirus 1. Briefly: Antiviral activity against DNA polymerase mutant resistant to KOS(parental) was determined at a conc of 100 uM. It is filed as functional. The gist of the method: as §1
Assay [9] has as its system Human alphaherpesvirus 1. The assay can be described thus: Antiviral activity against DNA polymerase mutant resistant to PFA 5a(PFA) was determined at a conc of 50 uM. It counts as functional. The gist of the method:
as §1

Assay [10] concerns Human alphaherpesvirus 1. The assay can be described thus: Antiviral activity against HSV-1 kinase mutant resistant to B3(BVdU) was determined at a conc of 50 uM. It counts as functional. The gist of the method:
as §1

In assay [11] the test system is Human alphaherpesvirus 1. The assay can be described thus: Antiviral activity against DNA polymerase mutant resistant to PFA 5a(PFA) was determined at a conc of 100 uM. It is filed as functional. The gist of the method: as §1
The subject of assay [12] is Human alphaherpesvirus 1. Briefly: Antiviral activity against HSV-1 kinase mutant resistant to B3(BVdU) was determined at a conc of 100 uM. It counts as functional. The gist of the method: as §1
In a further assay the test system is Human alphaherpesvirus 2. Briefly: Antiviral activity against HSV-2 (333)was determined at a conc of 50 uM. It is filed as functional. The gist of the method:
as §1

For assay [13], the system named is Human alphaherpesvirus 1. The assay can be described thus: Antiviral activity against HSV-1 kinase mutant resistant to Tr7(ACV) was determined at a conc of 100 uM. It is filed as functional. The gist of the method:
as §1

Assay [14] concerns Human alphaherpesvirus 1. The assay can be described thus: Antiviral activity against HSV-1 kinase mutant resistant to S1(ACV) was determined at a conc of 50 uM. It is filed as functional. The gist of the method:
as §1

Assay [15] relates to Thymidine kinase (Human herpesvirus 2). Briefly: Phosphorylating activity of viral HSV -2 (333) induced thymidine kinase relative to dThdK was determined. To be noted: Human alphaherpesvirus 2.
The target of assay [16] is Cytidine deaminase (Homo sapiens) (UniProt P32320). The assay can be described thus: Relative velocity was determined against deaminase purified from human acute myeloblastic leukemia cells.
Chain of Cytidine deaminase (Homo sapiens) (P32320 whole entry, looked up): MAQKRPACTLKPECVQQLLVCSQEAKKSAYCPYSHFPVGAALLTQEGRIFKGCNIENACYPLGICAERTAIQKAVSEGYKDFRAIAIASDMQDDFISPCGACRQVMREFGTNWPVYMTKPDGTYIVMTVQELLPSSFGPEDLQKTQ
For assay [17], the system named is Human alphaherpesvirus 1. Briefly: Antiviral activity against HSV-1 kinase mutant resistant to SCS(parental) was determined at a conc of 50 uM. It is filed as functional. The gist of the method:
as §1

The test system of assay [18] is Human alphaherpesvirus 1. The assay can be described thus: Antiviral activity against DNA polymerase mutant resistant to PFA 3b(PFA) was determined at a conc of 100 uM. It is filed as functional. The gist of the method: as §1
The subject of assay [19] is Human alphaherpesvirus 1. Briefly: Antiviral activity against HSV-1 kinase mutant resistant to B3(BVdU) was determined at a conc of 30 uM. It is filed as functional. The gist of the method:
as §1

Assay [20] deals with Human alphaherpesvirus 1. The assay can be described thus: Antiviral activity against HSV-1 kinase mutant resistant to Tr7(ACV) was determined at a conc of 30 uM. It counts as functional. The gist of the method: as §1
Assay [21] has as its system Human alphaherpesvirus 1. Briefly: Antiviral activity against HSV-1 kinase mutant resistant to SCS(parental) was determined at a conc of 30 uM. It is filed as functional. The gist of the method:
as §1

The target of assay [22] is Cytidine deaminase (Homo sapiens) (UniProt P32320). Briefly: relative velocity was determined against deaminase purified from human acute myeloblastic leukemia cells.

In the case of `C#Cc1cn(C2O[C@H](CO)[C@@H](O)[C@@H]2O)c(=O)nc1N` (stereo not given in full), the Control turned out to be 0.04% with Human alphaherpesvirus 1 [1]; 59% in the assay on Human alphaherpesvirus 1 [2]; 4.7% in the assay with Human alphaherpesvirus 1 [3]; 0.36% in the assay with Human alphaherpesvirus 1 [4]; 0.12% in the assay with Human alphaherpesvirus 1 [5]; 0.54% with Human alphaherpesvirus 1 [6]. Further, the Control in the assay with Human alphaherpesvirus 1 [7] amounted to 0.06%; in the assay with Human alphaherpesvirus 1 [8], 0.06%; with Human alphaherpesvirus 1 [9], 0%; in the assay with Human alphaherpesvirus 1 [10] it was 0.04%; in the assay with Human alphaherpesvirus 1 [11], 0.1%; with Human alphaherpesvirus 1 [12], 0.06%. Moreover, the Control stood at 0.28% in the assay with Human alphaherpesvirus 2; 0.12% in the assay with Human alphaherpesvirus 1 [13]; 70% with Human alphaherpesvirus 1 [14]; 0.38% with Human alphaherpesvirus 1 [17]; 0.04% with Human alphaherpesvirus 1 [18]. In addition, the results for the Relative velocity in [15] and in [16] were 30% and 0.02, respectively.

Regarding `Nc1nc2c(ncn2COCCO)c(=O)[nH]1` [ACYCLOVIR], the Control with Human alphaherpesvirus 1 [3] is listed as 10%; in the assay on Human alphaherpesvirus 1 [4], 63%; in the assay on Human alphaherpesvirus 1 [6] it was 37%; in the assay with Human alphaherpesvirus 1 [7], 3%; in the assay with Human alphaherpesvirus 1 [9], 21%; in the assay on Human alphaherpesvirus 1 [10], 0.3%. Further, the Control in the assay on Human alphaherpesvirus 1 [14] was determined as 18%; in the assay with Human alphaherpesvirus 1 [17] it was 0.2%.

`O=C(O)P(=O)(O)O` [FOSCARNET]: the Control with Human alphaherpesvirus 1 [4] came to 24%; in the assay with Human alphaherpesvirus 1 [6], 37%; in the assay on Human alphaherpesvirus 1 [7], 2.9%; in the assay with Human alphaherpesvirus 1 [9], 63%.

As to `O=c1[nH]c(=O)n([C@H]2C[C@H](O)[C@@H](CO)O2)cc1/C=C/Br` [BRIVUDINE], the values for the Control in the assay on Human alphaherpesvirus 1 [19], in the assay on Human alphaherpesvirus 1 [20] and with Human alphaherpesvirus 1 [21] were 52%, 0.8% and 0.4%, respectively.

For the compound `Nc1ccn([C@H]2C[C@H](O)[C@@H](CO)O2)c(=O)n1`, the Relative velocity in assay [22] is 1.
